Laboratory results reported in ChEMBL document CHEMBL4033661, “Small molecules inhibit STAT3 activation, autophagy, and cancer cell anchorage-independent growth” (Bioorg Med Chem, 2017).
Each block holds one compound with its values, some of them ahead of it. The source made the active and inactive calls. The rule behind the calls is not given here.

Assays:
MDA-MB-231 [1] = experiment: Cytotoxicity against human MDA-MB-231 cells assessed as cell growth inhibition after 3 days by MTT assay; type: functional, cell-based; conditions: MDA-MB-231, 72 h
In short: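 MDA-MB-231 cells (10^4/well) in DMEM with 10% FBS at 37 °C, 5% CO2 were plated overnight, then exposed to compounds at the indicated concentrations or 1% DMSO control for 3 d. MTT (5 mg/mL stock) was added for 2 h. Absorbance was read at 570 nm with a 630 nm reference. Values are mean ± SD, n = 3.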

[2] = molecular target: T1, Maternal embryonic leucine zipper kinase (Homo sapiens, UniProt Q14680); experiment: Inhibition of MELK (unknown origin)
Target sequence in this assay (Q14680 whole entry): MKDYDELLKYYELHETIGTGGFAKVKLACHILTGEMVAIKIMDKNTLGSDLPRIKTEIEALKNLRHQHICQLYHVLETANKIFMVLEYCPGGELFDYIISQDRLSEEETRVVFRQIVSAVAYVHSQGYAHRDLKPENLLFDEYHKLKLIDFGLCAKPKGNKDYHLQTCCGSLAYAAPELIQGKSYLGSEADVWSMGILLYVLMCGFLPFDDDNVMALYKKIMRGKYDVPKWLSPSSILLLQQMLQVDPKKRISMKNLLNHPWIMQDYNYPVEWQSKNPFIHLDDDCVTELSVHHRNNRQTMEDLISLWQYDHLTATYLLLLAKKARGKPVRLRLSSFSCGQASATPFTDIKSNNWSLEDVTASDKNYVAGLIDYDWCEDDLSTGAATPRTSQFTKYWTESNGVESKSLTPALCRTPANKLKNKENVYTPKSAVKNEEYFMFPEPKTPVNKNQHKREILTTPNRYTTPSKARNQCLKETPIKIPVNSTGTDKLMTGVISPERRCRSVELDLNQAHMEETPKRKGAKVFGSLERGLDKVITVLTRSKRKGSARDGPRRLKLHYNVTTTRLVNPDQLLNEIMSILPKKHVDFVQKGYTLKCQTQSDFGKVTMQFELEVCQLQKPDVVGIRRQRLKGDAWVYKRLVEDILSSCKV

Angiopoietin-1 receptor = Angiopoietin-1 receptor (Homo sapiens, UniProt Q02763); experiment: Inhibition of TIE2/TEK (unknown origin)
[3] = molecular target: Tyrosine-protein kinase Blk (Homo sapiens, UniProt P51451); experiment: Inhibition of BLK (unknown origin)
[4] = molecular target: Tyrosine-protein kinase JAK2 (Homo sapiens) (UniProt O60674); experiment: Inhibition of JAK2 (unknown origin) at 20 uM
Insulin receptor = Insulin receptor (Homo sapiens, UniProt P06213); experiment: Inhibition of IR (unknown origin)
[5] = molecular target: Fibroblast growth factor receptor 1 (Homo sapiens, UniProt P11362); experiment: Inhibition of FGFR1 (unknown origin)
[6] = molecular target: T1, Maternal embryonic leucine zipper kinase; experiment: Inhibition of MELK (unknown origin) at 20 uM relative to control
Target sequence in this assay (Q14680 whole entry, looked up): as the sequence (Q14680 whole entry) above

[7] = molecular target: Signal transducer and activator of transcription 3 (Homo sapiens) (UniProt P40763); experiment: Inhibition of STAT3 at Tyr705 in human MDA-MB-468 cells at 5 uM after 8 hrs by Western blot method; type: cell-based
[8] = molecular target: Megakaryocyte-associated tyrosine-protein kinase (Homo sapiens, UniProt P42679); experiment: Inhibition of CTK/MATK (unknown origin)
MDA-MB-231 [9] = experiment: Cytotoxicity against human MDA-MB-231 cells assessed as inhibition of anchorage-independent colony formation on soft agar after 10 days by crystal violet staining based assay; type: functional, cell-based; conditions: MDA-MB-231, 240 h
In short: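 Base layer 0.5% agar, top layer 0.3% agar containing the cells, both in DMEM with 10% FBS. Feeding medium held compound at the indicated concentrations or 1% DMSO and was changed twice weekly for 10 d at 37 °C, 5% CO2. Colonies were stained with 0.005% crystal violet and counted under a dissecting microscope. Values are mean ± SE of six fields from two independent samples.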

[10] = molecular target: Calcium/calmodulin-dependent protein kinase type 1 (Homo sapiens, UniProt Q14012); experiment: Inhibition of CaMK1alpha (unknown origin)
[11] = molecular target: Signal transducer and activator of transcription 3 (Homo sapiens) (UniProt P40763); experiment: Inhibition of STAT3 phosphorylation in human MDA-MB-231 cells assessed as downregulation of Bcl-XL level at 5 uM up to 48 hrs by Western blot method; type: cell-based
In short: (§1)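 Cells were treated at 5 µM over 48 h. Total lysates were made in RIPA with protease/phosphatase inhibitors, 30 µg protein was run on 10% SDS-PAGE and moved to nitrocellulose. Primary antibodies were applied overnight at 4 °C, then IRDye 800 anti-mouse or Alexa Fluor 680 anti-rabbit secondaries for 1 h at RT, with infrared imaging. Actin served as loading control. Band changes are given as percent of control, mean ± SD, n = 2.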

[12] = molecular target: Tyrosine-protein kinase CSK (Homo sapiens, UniProt P41240); experiment: Inhibition of CSK (unknown origin)
[13] = molecular target: RAC-alpha serine/threonine-protein kinase (Homo sapiens) (UniProt P31749); experiment: Inhibition of Akt phosphorylation in human MDA-MB-468 cells by Western blot method; type: cell-based
[14] = molecular target: Receptor tyrosine-protein kinase erbB-4 (Homo sapiens, UniProt Q15303); experiment: Inhibition of ERBB4/HER4 (unknown origin)
[15] = molecular target: T1, Maternal embryonic leucine zipper kinase; experiment: Inhibition of MELK in human MDA-MB-231 cells assessed as decrease in cyclin A2 level at 5 uM measured over 48 hrs by Western blot method; type: cell-based; in short: as §1
Target sequence in this assay (Q14680 whole entry, looked up): as the sequence (Q14680 whole entry) above

[16] = molecular target: Tyrosine-protein kinase Fer (Homo sapiens, UniProt P16591); experiment: Inhibition of FER (unknown origin)
[17] = molecular target: Signal transducer and activator of transcription 3 (Homo sapiens) (UniProt P40763); experiment: Inhibition of STAT3 phosphorylation in human MDA-MB-468 cells assessed as down regulation of Bcl-XL level at 5 uM up to 48 hrs by Western blot method; type: cell-based; in short: as §1
[18] = molecular target: Tyrosine-protein kinase Lyn (Homo sapiens, UniProt P07948); experiment: Inhibition of LYN B (unknown origin)
[19] = molecular target: Tyrosine-protein kinase BTK (Homo sapiens, UniProt Q06187); experiment: Inhibition of BTK (unknown origin)
[20] = molecular target: Signal transducer and activator of transcription 3 (Homo sapiens) (UniProt P40763); experiment: Inhibition of STAT3 phosphorylation in human MDA-MB-231 cells assessed as downregulation of survivin level at 5 uM up to 48 hrs by Western blot method; type: cell-based; in short: as §1
[21] = molecular target: T1, Maternal embryonic leucine zipper kinase; experiment: Inhibition of MELK in human MDA-MB-468 cells assessed as decrease in p53 phosphorylation at Ser15 residue at 5 uM by Western blot method; type: cell-based; conditions: TDE = time-dependent effect; in short: as §1
Target sequence in this assay (Q14680 whole entry, looked up): as the sequence (Q14680 whole entry) above

[22] = molecular target: T1, Maternal embryonic leucine zipper kinase; experiment: Inhibition of MELK in human MDA-MB-468 cells assessed as upregulation of p53-dependent p21WAF1/CIP1 expression at 5 uM by Western blot method; type: cell-based; conditions: TDE = time-dependent effect; in short: as §1
Target sequence in this assay (Q14680 whole entry, looked up): as the sequence (Q14680 whole entry) above

[23] = molecular target: Calcium/calmodulin-dependent protein kinase type II subunit gamma (Homo sapiens, UniProt Q13555); experiment: Inhibition of CaMK2gamma (unknown origin)
MDA-MB-468 = experiment: Effect on p53 levels in human MDA-MB-468 cells at 5 uM up to 48 hrs by Western blot method; type: functional, cell-based; in short: as §1
[24] = molecular target: Tyrosine-protein kinase JAK3 (Homo sapiens) (UniProt P52333); experiment: Inhibition of JAK3 (unknown origin) at 20 uM
[25] = molecular target: Signal transducer and activator of transcription 3 (Homo sapiens) (UniProt P40763); experiment: Inhibition of STAT3 in human MDA-MB-231 cells assessed as decrease in autophagic flux by measuring accumulation of LC3B-2 level at 5 uM after 4 hrs in presence of bafilomycin A by Western blot method; type: cell-based
In short: (§2)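 Cells were exposed for 4 h to 5 µM compound, DMSO vehicle, or 1% O2 as hypoxic autophagy control. Bafilomycin A1 (100 nM) was added 4 h before harvest. Lysis was in NP40 buffer with protease/phosphatase inhibitors, then 16,300g spin for 15 min at 4 °C, SDS-PAGE and PVDF transfer. Blots were probed overnight at 4 °C with anti-LC3B (1:3000), then HRP secondary (1:10,000) for 2 h, with ECL detection of LC3B-I and LC3B-II.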

[26] = molecular target: Signal transducer and activator of transcription 3 (Homo sapiens) (UniProt P40763); experiment: Inhibition of STAT3 at Tyr705 in human MDA-MB-231 cells at 5 uM after 8 hrs by Western blot method; type: cell-based
[27] = molecular target: Signal transducer and activator of transcription 3 (Homo sapiens) (UniProt P40763); experiment: Inhibition of STAT3 phosphorylation at Tyr705 in human MDA-MB-231 cells at 5 uM measured at 4 hrs by Western blot method; type: cell-based
[28] = molecular target: T1, Maternal embryonic leucine zipper kinase; experiment: Inhibition of MELK in human MDA-MB-468 cells assessed as decrease in cyclin A2 level at 5 uM measured over 48 hrs by Western blot method; type: cell-based; in short: as §1
Target sequence in this assay (Q14680 whole entry, looked up): as the sequence (Q14680 whole entry) above

[29] = molecular target: Signal transducer and activator of transcription 3 (Homo sapiens) (UniProt P40763); experiment: Inhibition of STAT3 phosphorylation in human MDA-MB-468 cells assessed as down regulation of survivin level at 5 uM up to 48 hrs by Western blot method; type: cell-based; in short: as §1
[30] = molecular target: Signal transducer and activator of transcription 3 (Homo sapiens) (UniProt P40763); experiment: Inhibition of STAT3 phosphorylation at Tyr705 in human MDA-MB-468 cells at 5 uM measured at 4 hrs by Western blot method; type: cell-based
[31] = molecular target: Cytoplasmic tyrosine-protein kinase BMX (Homo sapiens, UniProt P51813); experiment: Inhibition of BMX/ETK (unknown origin)
[32] = molecular target: Tyrosine-protein kinase JAK1 (Homo sapiens) (UniProt P23458); experiment: Inhibition of JAK1 (unknown origin) at 20 uM
[33] = molecular target: Calcium/calmodulin-dependent protein kinase type II subunit delta (Homo sapiens, UniProt Q13557); experiment: Inhibition of CaMK2delta (unknown origin)
[34] = molecular target: Signal transducer and activator of transcription 3 (Homo sapiens) (UniProt P40763); experiment: Inhibition of STAT3 in human MDA-MB-468 cells assessed as decrease in autophagic flux by measuring accumulation of LC3B-2 level at 5 uM after 4 hrs in presence of bafilomycin A by Western blot method; type: cell-based; in short: as §2
[35] = molecular target: T1, Maternal embryonic leucine zipper kinase; experiment: Inhibition of MELK in human MDA-MB-231 cells assessed as upregulation of p53-dependent p21WAF1/CIP1 expression at 5 uM by Western blot method; type: cell-based; conditions: TDE = time-dependent effect; in short: as §1
Target sequence in this assay (Q14680 whole entry, looked up): as the sequence (Q14680 whole entry) above

[36] = molecular target: Signal transducer and activator of transcription 3 (Homo sapiens) (UniProt P40763); experiment: Inhibition of [gamma32P]-ATP labelled DNA binding to STAT3 dimer (unknown origin) at 5 uM after 4 hrs by electrophoretic mobility shift assay
In short: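 STAT3 consensus oligonucleotide was 5'-labeled with [γ-32P]ATP using polynucleotide kinase. Nuclear protein (2 µg) was incubated with probe for 30 min on ice in 10 mM Tris, 50 mM KCl, 1 mM DTT, 50 µM EDTA, 50 ng/µL poly(dI-dC), pH 7.5. Samples were run on a 4% native polyacrylamide gel in Tris-glycine-EDTA, then the gel was dried and autoradiographed.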

Signal transducer and activator of transcription 3 (Homo sapiens), sequence (P40763 whole entry): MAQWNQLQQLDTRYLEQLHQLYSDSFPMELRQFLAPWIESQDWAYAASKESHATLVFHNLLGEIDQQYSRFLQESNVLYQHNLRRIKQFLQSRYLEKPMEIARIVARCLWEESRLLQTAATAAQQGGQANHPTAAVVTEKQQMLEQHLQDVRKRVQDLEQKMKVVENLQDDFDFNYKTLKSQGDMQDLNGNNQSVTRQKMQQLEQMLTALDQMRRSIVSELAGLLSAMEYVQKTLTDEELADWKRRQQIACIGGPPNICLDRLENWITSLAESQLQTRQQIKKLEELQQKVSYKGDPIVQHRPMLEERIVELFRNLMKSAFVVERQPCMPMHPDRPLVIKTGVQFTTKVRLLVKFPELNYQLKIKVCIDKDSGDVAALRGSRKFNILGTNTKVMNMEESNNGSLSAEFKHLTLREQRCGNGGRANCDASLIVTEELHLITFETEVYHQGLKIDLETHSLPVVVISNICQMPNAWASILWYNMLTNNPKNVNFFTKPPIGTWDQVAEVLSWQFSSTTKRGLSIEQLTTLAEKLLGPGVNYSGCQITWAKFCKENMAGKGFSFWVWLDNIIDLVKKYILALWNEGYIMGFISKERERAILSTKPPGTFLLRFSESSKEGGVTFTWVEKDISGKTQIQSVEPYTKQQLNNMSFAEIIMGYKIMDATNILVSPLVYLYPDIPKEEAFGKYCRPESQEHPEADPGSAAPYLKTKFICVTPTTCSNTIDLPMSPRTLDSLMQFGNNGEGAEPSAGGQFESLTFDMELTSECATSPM
RAC-alpha serine/threonine-protein kinase (Homo sapiens), sequence (P31749 whole entry): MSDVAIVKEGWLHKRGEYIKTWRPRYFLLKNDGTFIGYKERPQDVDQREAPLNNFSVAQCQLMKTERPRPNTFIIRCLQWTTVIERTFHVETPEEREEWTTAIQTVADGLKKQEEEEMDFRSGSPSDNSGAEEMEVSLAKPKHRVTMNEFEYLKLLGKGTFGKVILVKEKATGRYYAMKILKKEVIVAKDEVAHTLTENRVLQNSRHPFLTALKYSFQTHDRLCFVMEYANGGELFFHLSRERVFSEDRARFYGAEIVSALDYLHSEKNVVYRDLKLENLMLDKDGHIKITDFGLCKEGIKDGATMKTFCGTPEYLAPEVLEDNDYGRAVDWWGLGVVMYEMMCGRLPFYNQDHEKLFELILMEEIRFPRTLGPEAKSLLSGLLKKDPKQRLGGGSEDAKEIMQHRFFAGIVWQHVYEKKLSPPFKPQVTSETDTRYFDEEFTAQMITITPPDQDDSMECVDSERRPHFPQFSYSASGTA
Receptor tyrosine-protein kinase erbB-4, sequence (Q15303 whole entry): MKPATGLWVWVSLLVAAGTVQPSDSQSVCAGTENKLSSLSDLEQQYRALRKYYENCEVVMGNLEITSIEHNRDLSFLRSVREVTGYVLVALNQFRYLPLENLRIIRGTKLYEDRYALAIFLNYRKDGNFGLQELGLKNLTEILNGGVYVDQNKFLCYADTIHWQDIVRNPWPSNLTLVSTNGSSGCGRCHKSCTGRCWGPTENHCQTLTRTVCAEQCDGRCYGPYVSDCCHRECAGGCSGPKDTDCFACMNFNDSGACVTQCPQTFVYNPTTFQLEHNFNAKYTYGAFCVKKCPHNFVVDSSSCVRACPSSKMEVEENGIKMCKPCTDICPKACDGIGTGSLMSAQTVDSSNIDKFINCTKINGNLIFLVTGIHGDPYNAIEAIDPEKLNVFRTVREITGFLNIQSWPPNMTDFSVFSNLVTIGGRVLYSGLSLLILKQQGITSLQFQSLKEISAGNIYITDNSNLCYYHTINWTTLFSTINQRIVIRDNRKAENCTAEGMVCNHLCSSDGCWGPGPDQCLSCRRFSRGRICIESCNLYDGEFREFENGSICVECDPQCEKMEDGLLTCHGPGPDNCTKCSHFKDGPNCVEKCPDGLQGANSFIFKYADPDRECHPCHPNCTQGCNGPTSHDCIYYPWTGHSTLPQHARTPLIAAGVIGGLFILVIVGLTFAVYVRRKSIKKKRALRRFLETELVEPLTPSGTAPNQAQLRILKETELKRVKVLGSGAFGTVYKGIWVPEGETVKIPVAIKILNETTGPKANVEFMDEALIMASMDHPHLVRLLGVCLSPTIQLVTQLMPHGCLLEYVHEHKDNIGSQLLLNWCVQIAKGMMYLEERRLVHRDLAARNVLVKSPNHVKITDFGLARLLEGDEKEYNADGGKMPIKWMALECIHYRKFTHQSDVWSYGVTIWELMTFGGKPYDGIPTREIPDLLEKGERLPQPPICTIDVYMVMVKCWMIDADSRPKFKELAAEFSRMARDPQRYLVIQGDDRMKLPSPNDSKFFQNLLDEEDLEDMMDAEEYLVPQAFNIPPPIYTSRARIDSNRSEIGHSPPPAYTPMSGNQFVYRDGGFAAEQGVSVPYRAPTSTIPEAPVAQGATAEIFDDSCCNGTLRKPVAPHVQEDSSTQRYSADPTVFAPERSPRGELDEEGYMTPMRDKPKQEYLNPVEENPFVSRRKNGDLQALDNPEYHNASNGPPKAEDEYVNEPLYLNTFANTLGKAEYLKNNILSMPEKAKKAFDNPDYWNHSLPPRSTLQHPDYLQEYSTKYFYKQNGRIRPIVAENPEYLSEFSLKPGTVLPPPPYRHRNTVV
Tyrosine-protein kinase Blk, sequence (P51451 whole entry): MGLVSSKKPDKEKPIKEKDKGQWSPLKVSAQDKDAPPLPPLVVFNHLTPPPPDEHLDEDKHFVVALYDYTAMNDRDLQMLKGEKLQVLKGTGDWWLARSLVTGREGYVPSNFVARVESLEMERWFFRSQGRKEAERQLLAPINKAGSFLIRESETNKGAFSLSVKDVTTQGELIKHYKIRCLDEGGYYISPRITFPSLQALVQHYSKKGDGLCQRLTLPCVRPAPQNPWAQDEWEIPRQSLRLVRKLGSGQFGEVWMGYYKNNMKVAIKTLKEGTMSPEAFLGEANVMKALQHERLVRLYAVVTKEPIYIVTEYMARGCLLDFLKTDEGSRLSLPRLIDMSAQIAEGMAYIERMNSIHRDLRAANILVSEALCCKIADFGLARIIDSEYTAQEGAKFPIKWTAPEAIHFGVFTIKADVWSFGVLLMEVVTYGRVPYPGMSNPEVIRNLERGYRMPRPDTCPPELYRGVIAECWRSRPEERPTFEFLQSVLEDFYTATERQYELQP
Tyrosine-protein kinase Lyn, sequence (P07948 whole entry): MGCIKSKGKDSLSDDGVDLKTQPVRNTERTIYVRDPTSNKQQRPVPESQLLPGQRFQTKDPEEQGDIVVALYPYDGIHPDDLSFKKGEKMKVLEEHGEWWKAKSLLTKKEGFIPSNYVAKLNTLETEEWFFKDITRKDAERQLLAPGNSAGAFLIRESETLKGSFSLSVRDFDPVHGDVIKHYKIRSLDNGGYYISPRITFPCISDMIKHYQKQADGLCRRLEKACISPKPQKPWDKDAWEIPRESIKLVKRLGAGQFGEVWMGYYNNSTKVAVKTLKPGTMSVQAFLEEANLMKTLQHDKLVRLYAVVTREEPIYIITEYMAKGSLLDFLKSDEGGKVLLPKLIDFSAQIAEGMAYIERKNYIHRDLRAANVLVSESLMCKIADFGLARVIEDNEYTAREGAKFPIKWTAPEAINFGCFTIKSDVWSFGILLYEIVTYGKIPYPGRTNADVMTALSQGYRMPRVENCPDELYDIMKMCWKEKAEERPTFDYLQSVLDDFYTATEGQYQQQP
Megakaryocyte-associated tyrosine-protein kinase, sequence (P42679 whole entry): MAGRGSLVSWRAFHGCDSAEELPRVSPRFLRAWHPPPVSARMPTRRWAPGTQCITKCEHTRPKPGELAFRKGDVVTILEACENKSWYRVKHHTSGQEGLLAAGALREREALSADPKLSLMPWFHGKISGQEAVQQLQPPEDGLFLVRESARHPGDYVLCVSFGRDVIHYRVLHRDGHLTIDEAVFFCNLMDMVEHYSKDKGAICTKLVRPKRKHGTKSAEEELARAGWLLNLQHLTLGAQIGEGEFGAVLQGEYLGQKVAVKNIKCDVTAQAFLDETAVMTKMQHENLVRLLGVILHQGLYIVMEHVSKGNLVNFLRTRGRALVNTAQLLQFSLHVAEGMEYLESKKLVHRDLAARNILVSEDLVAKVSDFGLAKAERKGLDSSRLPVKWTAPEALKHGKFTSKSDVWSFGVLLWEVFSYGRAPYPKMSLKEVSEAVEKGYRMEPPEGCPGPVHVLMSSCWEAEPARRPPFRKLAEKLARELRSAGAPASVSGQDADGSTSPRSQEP

Compound: CC1CCN(c2nc(/C=C/c3ccccc3)nc3ccccc23)CC1
IC50 (MDA-MB-231 [1]): > 10 µM

Compound: CCN(CC)CCNc1nc(/C=C/c2ccc(Cl)cc2)nc2cc3ccccc3cc12
IC50 (MDA-MB-231 [1]): < 10 µM

Compound: CCN(CC)CCCC(C)Nc1nc(/C=C/c2ccccc2)nc2cc(Cl)ccc12 (stereo not drawn)
inhibition [7]: inactive
inhibition [36]: Active
inhibition [11]: Active
inhibition [13]: inactive
inhibition [15]: Active
inhibition [17]: Active
inhibition [20]: Active
inhibition [21]: Tde
inhibition [22]: Tde
inhibition [26]: inactive
inhibition [27]: Active
inhibition [28]: Active
inhibition [29]: Active
inhibition [30]: Active
inhibition [35]: Tde

Compound: C(=C\c1nc(N2CCCC2)c2ccccc2n1)/c1ccccc1
IC50 (MDA-MB-231 [1]): < 10 µM

Further lines, with some results ahead:

IC50 [2]: 2.1 µM
Compound: CCN(CC)CCCCNc1nc(/C=C/c2c(Cl)cc(Cl)cc2Cl)nc2ccc(N)cc12

IC50 (Angiopoietin-1 receptor): 1.8 µM
IC50 [3]: 8.8 µM
inhibition [4]: inactive
IC50 (Insulin receptor): > 100 µM
IC50 [5]: 9 µM
inhibition [6]: > 98%
inhibition [7]: inactive
IC50 [8]: 14.7 µM
IC50 [10]: 6.9 µM
inhibition [11]: Active
IC50 [12]: > 100 µM
inhibition [13]: inactive
IC50 [14]: 23.9 µM
inhibition [15]: Active
IC50 [16]: 42.7 µM
inhibition [17]: Active
IC50 [18]: 10.5 µM
IC50 [19]: 6.7 µM
inhibition [21]: Tde
inhibition [22]: Tde
IC50 [23]: 9.2 µM
inhibition [24]: inactive
IC50 [2]: 1.4 µM
inhibition [25]: Active
inhibition [26]: inactive
inhibition [27]: Active
inhibition [28]: Active
inhibition [30]: Active
IC50 [31]: 1.9 µM
inhibition [32]: inactive
IC50 [33]: 9.1 µM
inhibition [34]: Active
inhibition [35]: Tde
Compound: CCN(CC)CCCC(C)Nc1nc(/C=C/c2c(Cl)cc(Cl)cc2Cl)nc2ccc(N)cc12 (stereo not drawn)
IC50 (MDA-MB-231 [9]): 3 to 7 µM
inhibition [20]: Active
Activity (MDA-MB-468): inactive
inhibition [29]: Active
IC50 (MDA-MB-231 [1]): 2 µM

IC50 [2]: 3.5 µM
Compound: Nc1ccc2nc(/C=C/c3ccc(C(F)(F)F)cc3)nc(NCCCN3CCOCC3)c2c1
